From ChEMBL document CHEMBL1221292, “Design, synthesis, and evaluation of quinazoline T cell proliferation inhibitors” (Bioorg Med Chem, 2010)
Values belong to the compound of their own block, whether it stands above or below them. Calls of active or inactive are those of the source. The rule behind the calls is not given here.

Experiments:
[1] = system: PBMC; test: Antiproliferative activity against ConA-stimulated human PBMC after 72 hrs by BrdU incorporation assay; type: functional, cell-based
Outline: (§1)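 Cells grown in RPMI at 37 °C, 5% CO2, then serum-starved 12 h. PBMC stimulated with ConA 10 µg/mL; Jurkat need no stimulation. 1 × 10^5 cells cultured 3 days with or without inhibitor, duplicate wells. Labelled with 10 µM BrdU, DNA denatured, anti-BrdU-POD added, colorimetric TMB read-out; IC50 derived.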

[2] = system: Jurkat; test: Antiproliferative activity against human Jurkat cells after 72 hrs by BrdU incorporation assay; type: functional, cell-based; outline: as §1
[3] = system: PBMC; test: Inhibition of anti-TCR-stimulated IL2 production in human PBMC cells […] after 12 hrs by ELISA; type: functional, cell-based
Outline: (§2)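 Jurkat or PBMC treated 12 h with 1 µM, 0.5 µM or no inhibitor. 1 × 10^6 cells were then stimulated 12 h with plate-bound anti-TCR C305 (1:500) alone, or with anti-CD28 (1:100) and/or PMA (50 ng/ml); ionomycin 1 µM was also used. Cells spun out at 130g. Supernatant IL-2 measured by ELISA, absorbance 450 nm.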

[4] = system: Jurkat; test: Inhibition of PMA/anti-CD28-stimulated IL2 production in human Jurkat cells […] after 12 hrs by ELISA; type: functional, cell-based; outline: as §2
[5] = system: Jurkat; test: Inhibition of TCR-mediated Zap70 phosphorylation in human Jurkat cells after 16 hrs by Western blotting; type: cell-based
Outline: (§3)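 Jurkat treated 16 h with inhibitor, then stimulated 1 min at 37 °C with C305 (1:500) or mock PBS. Cells lysed at 2 × 10^7 cells/mL in NP-40 buffer with phosphatase and protease inhibitors. SLP-76 immunoprecipitated; pTyr detected by Western blot with 4G-10. For ZAP-70 activity, ZAP-70 IP was incubated with recombinant His-SLP-76 and 5 µM ATP for 15 min at 30 °C, then blotted for pTyr.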

[6] = system: Jurkat; test: Inhibition of TCR-mediated SLP76 phosphorylation in human Jurkat cells after 16 hrs by Western blotting; type: cell-based; outline: as §3
[7] = system: Jurkat; test: Antiproliferative activity against non-stimulated human Jurkat cells after 72 hrs by BrdU incorporation assay; type: functional, cell-based; outline: as §1
[8] = system: Jurkat; test: Antiproliferative activity against ConA-stimulated human Jurkat after 72 hrs by BrdU incorporation assay; type: functional, cell-based
[9] = system: PBMC; test: Antiproliferative activity against non-stimulated human PBMC after 72 hrs by BrdU incorporation assay; type: cell-based
[10] = Antiproliferative activity against stimulated human keratinocytes after 72 hrs by BrdU incorporation assay; type: functional, cell-based; settings: Keratinocyte
[11] = system: PC-3; test: Antiproliferative activity against non-stimulated human PC3 after 72 hrs by BrdU incorporation assay; type: functional, cell-based; settings: PC-3, 72 h
[12] = system: PC-3; test: Antiproliferative activity against stimulated human PC3 after 72 hrs by BrdU incorporation assay; type: functional, cell-based; settings: PC-3, 72 h
[13] = system: HEK293; test: Antiproliferative activity against non-stimulated human HEK293 cells after 72 hrs by BrdU incorporation assay; type: functional, cell-based; settings: HEK293, 72 h
[14] = system: HEK293; test: Antiproliferative activity against FCS-stimulated human HEK293 cells after 72 hrs by BrdU incorporation assay; type: functional, cell-based; settings: HEK293, 72 h
Outline: (§4)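 Non-hematopoietic lines grown in DMEM, serum-starved 12 h, then stimulated: 10% FCS (HEK293, A375), PDGF 30 ng/mL (NIH 3T3), EGF 30 ng/mL (MDA-MB-231). 1 × 10^5 cells cultured 3 days over increasing inhibitor concentrations, duplicate wells. Proliferation by 10 µM BrdU labelling with colorimetric anti-BrdU-POD ELISA (TMB).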

[15] = system: A-375; test: Antiproliferative activity against non-stimulated human A375 cells after 72 hrs by BrdU incorporation assay; type: functional, cell-based; settings: A-375, 72 h
[16] = system: A-375; test: Antiproliferative activity against FCS-stimulated human A375 cells after 72 hrs by BrdU incorporation assay; type: functional, cell-based; settings: A-375, 72 h; outline: as §4
[17] = system: NIH3T3; test: Antiproliferative activity against non-stimulated mouse NIH/3T3 cells after 72 hrs by BrdU incorporation assay; type: functional, cell-based; settings: NIH3T3, 72 h
[18] = system: NIH3T3; test: Antiproliferative activity against PDGF-stimulated mouse NIH/3T3 cells after 72 hrs by BrdU incorporation assay; type: functional, cell-based; settings: NIH3T3, 72 h; outline: as §4
[19] = system: MDA-MB-231; test: Antiproliferative activity against non-stimulated human MDA-MB-231 cells after 72 hrs by BrdU incorporation assay; type: functional, cell-based; settings: MDA-MB-231, 72 h
[20] = system: PBMC; test: Cell cycle arrest in human PBMC assessed as accumulation at G2 phase by flow cytometry; type: functional
Outline: (§5)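 PBMC treated with inhibitor 12 and 24 h, then pelleted, PBS-washed and fixed in cold 70% ethanol for at least 12 h. RNase A added for 30 min in the dark, then propidium iodide; DNA content analysed by FACS for G2 and sub-G1 fractions.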

[21] = system: PBMC; test: Cell cycle arrest in human PBMC assessed as accumulation at subG1 phase by flow cytometry; type: functional; outline: as §5
[22] = system: Jurkat; test: Inhibition of anti-TCR-stimulated IL2 production in human Jurkat cells […] by ELISA; type: functional, cell-based; outline: as §2
[23] = system: Jurkat; test: Inhibition of anti-TCR/antiCD28-stimulated IL2 production in human Jurkat cells […] after 12 hrs by ELISA; type: functional, cell-based; outline: as §2
[24] = system: PBMC; test: Inhibition of PMA/anti-CD28-stimulated IL2 production in human PBMC cells up to 5 uM after 12 hrs by ELISA; type: functional, cell-based; outline: as §2
[25] = system: PBMC; test: Inhibition of anti-TCR/PMA-stimulated IL2 production in human PBMC cells […] after 12 hrs by ELISA; type: functional, cell-based; outline: as §2
[26] = system: Splenocyte; test: Inhibition of irradiated BALB/c mouse splenocyte-stimulated IL2 secretion in 2C mouse splenocyte after 72 hrs by mixed lymphocyte reaction; type: functional, cell-based
Outline: (§6)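 MLR: splenocytes from 2c mice stimulated by irradiated BALB/c splenocytes in the presence of compound at the specified concentrations, 96-well cultures up to 72 h. Supernatants collected at 24, 48 and 72 h; IL-2 measured by ELISA at 450 nm.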

[27] = system: Splenocyte; test: Inhibition of irradiated BALB/c mouse splenocyte-stimulated IL2 secretion in 2C mouse splenocyte at 1 uM after 24 hrs by mixed lymphocyte reaction; type: functional, cell-based; outline: as §6
[28] = system: PBMC; test: Antiproliferative activity against ODN2006-stimulated human PBMC after 72 hrs by BrdU incorporation assay; type: functional, cell-based
Outline: (§7)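 PBMC isolated from healthy donor blood on Ficoll. CD3+ T cells purified with anti-CD3 (autoMACS), identity confirmed as CD3+ by flow cytometry; CD3-depleted PBMC also kept. Stimulation: ConA (10 µg/mL), ODN2006 (0.5 µg/mL) or LPS (50 µg/mL); depleted PBMC got ODN2006 or LPS. Cultured 72 h with inhibitor. Read-out was BrdU uptake, normalized to maximal proliferation without inhibitor.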

[29] = system: PBMC; test: Antiproliferative activity against LPS-stimulated human PBMC after 72 hrs by BrdU incorporation assay; type: functional, cell-based; outline: as §7
[30] = system: PBMC; test: Antiproliferative activity against CD3+ expressing human PBMC after 72 hrs by BrdU incorporation assay; type: functional, cell-based; outline: as §7
[31] = system: PBMC; test: Antiproliferative activity against CD3 deficient human PBMC after 72 hrs by BrdU incorporation assay; type: functional, cell-based; outline: as §7
[32] = system: MDA-MB-231; test: Antiproliferative activity against stimulated human MDA-MB-231 cells after 72 hrs by BrdU incorporation assay; type: functional, cell-based; settings: MDA-MB-231, 72 h; outline: as §4

Structure (SMILES): Oc1cc(-c2nc(NCc3ccccc3)c3ccccc3n2)cc(O)c1O
- IC50 [1]: 7000 nM
- IC50 [2]: 950 nM

Structure (SMILES): COc1ccc(CNc2nc(-c3cc(O)c(O)c(O)c3)nc3ccccc23)cc1
- IC50 [1]: 3260 nM
- IC50 [2]: 5430 nM

Structure (SMILES): COc1ccc(Nc2nc(-c3cc(OC)c(OC)c(OC)c3)nc3ccccc23)cc1
- IC50 [1]: 500 nM
- IC50 [2]: 1100 nM

Structure (SMILES): COc1cc(-c2nc(Nc3ccc4nc[nH]c4c3)c3ccccc3n2)cc(OC)c1OC
- IC50 [1]: 430 nM
- IC50 [2]: 1500 nM

Structure (SMILES): Oc1ccc(Nc2nc(-c3cc(O)c(O)c(O)c3)nc3ccccc23)cc1
- IC50 [1]: 970 nM
- IC50 [2]: 1120 nM

Structure (SMILES): Oc1cc(-c2nc(Nc3ccc(Cl)cc3)c3ccccc3n2)cc(O)c1O
- IC50 [1]: 550 nM
- IC50 [2]: 4250 nM

Structure (SMILES): Oc1cc(-c2nc(Nc3ccc4nc[nH]c4c3)c3ccccc3n2)cc(O)c1O
- IC50 [1]: 4340 nM
- IC50 [2]: 2570 nM

Structure (SMILES): Oc1cc(-c2nc(Nc3ccccc3)c3ccccc3n2)cc(O)c1O
- IC50 [1]: 650 nM
- IC50 [2]: 5500 nM

Now those with a lower IC50 [2], led by results:

- IC50 [2]: 600 nM
Structure (SMILES): COc1cc(-c2nc(Nc3ccc4cn[nH]c4c3)c3ccccc3n2)cc(OC)c1OC
- IC50 [1]: 450 nM

- IC50 [2]: 530 nM
Structure (SMILES): COc1cc(-c2nc(Nc3ccc(Cl)cc3)c3ccccc3n2)cc(OC)c1OC
- IC50 [1]: 300 nM

- IC50 [2]: 180 nM
Structure (SMILES): COc1cc(-c2nc(Nc3ccc(OC(F)(F)F)cc3)c3ccccc3n2)cc(OC)c1OC
- IC50 [1]: 400 nM

- IC50 [2]: 690 nM
Structure (SMILES): Oc1cc(-c2nc(Nc3ccc4cn[nH]c4c3)c3ccccc3n2)cc(O)c1O
- IC50 [1]: 500 nM

- IC50 [2]: 710 nM
Structure (SMILES): Oc1cc(-c2nc(Nc3ccc4[nH]ncc4c3)c3ccccc3n2)cc(O)c1O
- IC50 [1]: 780 nM

- IC50 [2]: 850 nM
Structure (SMILES): CCCCCCCCOc1ccc(Nc2nc(-c3cc(OC)c(OC)c(OC)c3)nc3ccccc23)cc1
- IC50 [1]: 2400 nM

- IC50 [2]: 380 nM
Structure (SMILES): COc1cc(-c2nc(Nc3ccccc3)c3ccccc3n2)cc(OC)c1OC
- IC50 [1]: 280 nM

- IC50 [2]: 600 nM
Structure (SMILES): COc1cc(-c2nc(Nc3ccc4c(c3)OCO4)c3ccccc3n2)cc(OC)c1OC
- IC50 [1]: 380 nM

- IC50 [2]: 29 nM
- IC50 [7]: 50 nM
- IC50 [8]: 100 nM
- IC50 [11]: 10000 nM
- IC50 [12]: > 10000 nM
- IC50 [15]: 800 nM
- IC50 [16]: > 10000 nM
- IC50 [19]: > 10000 nM
- IC50 [32]: > 10000 nM
Structure (SMILES): COc1cc(-c2nc(Nc3ccc(C)cc3)c3ccccc3n2)cc(OC)c1OC
- inhibition [3]: inactive
- inhibition [4]: inactive
- inhibition [5]: Dose-dependent effect
- inhibition [6]: Dose-dependent effect
- IC50 [1]: 70 nM
- IC50 [9]: 50 nM
- IC50 [10]: > 10000 nM
- IC50 [13]: 10000 nM
- IC50 [14]: 10000 nM
- IC50 [17]: 3000 nM
- IC50 [18]: 7000 nM
- Activity [20]: 50%
- Activity [21]: 9.5%
- inhibition [22]: inactive
- inhibition [23]: inactive
- inhibition [24]: inactive
- inhibition [25]: inactive
- inhibition [26]: inactive
- inhibition [27]: inactive
- IC50 [28]: 500 nM
- IC50 [29]: 500 nM
- IC50 [30]: 100 nM
- Activity [31]: Active
